Screens as filed in PubChem BioAssay.
The list is not random: actives were taken first. Their share in the collection is about 1.7%.
HNF4A DNA FP – change in binding of human HNF4 alpha to DNA; HNF4a-FITC DNA binding, fluorescence polarization, 1 h; activity change, % at 10 µM; hit rate 0.3% among 360,000; in the data active means activity change above about 30%, passing the limit was not always enough
TPT1 inhibitor – inhibitors of Candida albicans tRNA 2'-phosphotransferase TPT1 | recombinant caTPT1, FP RNA substrate dephosphorylation | inhibition, % at 5 µM | hit rate 0.81% among 300,000;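 active means inhibition above the mean of all tested compounds plus 3 SD, set per screening campaign, cut at about 24% in these data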;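 further: plate controls were DMSO alone for no effect and ferristatin control at 100 nM for full effect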
IDE act – boosts human insulin-degrading enzyme activity in HEK cells; P14735; FAbeta-B cleavage, fluorescence polarization; 0% vehicle, 100% cell-free pure enzyme wells; activation, % at 5.96 µM; hit rate 0.073% among 340,000;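 active means activation above the mean of all tested compounds plus 3 SD, set per screening campaign, cut at about 17% in these data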
Target sequence (P14735 whole entry, looked up): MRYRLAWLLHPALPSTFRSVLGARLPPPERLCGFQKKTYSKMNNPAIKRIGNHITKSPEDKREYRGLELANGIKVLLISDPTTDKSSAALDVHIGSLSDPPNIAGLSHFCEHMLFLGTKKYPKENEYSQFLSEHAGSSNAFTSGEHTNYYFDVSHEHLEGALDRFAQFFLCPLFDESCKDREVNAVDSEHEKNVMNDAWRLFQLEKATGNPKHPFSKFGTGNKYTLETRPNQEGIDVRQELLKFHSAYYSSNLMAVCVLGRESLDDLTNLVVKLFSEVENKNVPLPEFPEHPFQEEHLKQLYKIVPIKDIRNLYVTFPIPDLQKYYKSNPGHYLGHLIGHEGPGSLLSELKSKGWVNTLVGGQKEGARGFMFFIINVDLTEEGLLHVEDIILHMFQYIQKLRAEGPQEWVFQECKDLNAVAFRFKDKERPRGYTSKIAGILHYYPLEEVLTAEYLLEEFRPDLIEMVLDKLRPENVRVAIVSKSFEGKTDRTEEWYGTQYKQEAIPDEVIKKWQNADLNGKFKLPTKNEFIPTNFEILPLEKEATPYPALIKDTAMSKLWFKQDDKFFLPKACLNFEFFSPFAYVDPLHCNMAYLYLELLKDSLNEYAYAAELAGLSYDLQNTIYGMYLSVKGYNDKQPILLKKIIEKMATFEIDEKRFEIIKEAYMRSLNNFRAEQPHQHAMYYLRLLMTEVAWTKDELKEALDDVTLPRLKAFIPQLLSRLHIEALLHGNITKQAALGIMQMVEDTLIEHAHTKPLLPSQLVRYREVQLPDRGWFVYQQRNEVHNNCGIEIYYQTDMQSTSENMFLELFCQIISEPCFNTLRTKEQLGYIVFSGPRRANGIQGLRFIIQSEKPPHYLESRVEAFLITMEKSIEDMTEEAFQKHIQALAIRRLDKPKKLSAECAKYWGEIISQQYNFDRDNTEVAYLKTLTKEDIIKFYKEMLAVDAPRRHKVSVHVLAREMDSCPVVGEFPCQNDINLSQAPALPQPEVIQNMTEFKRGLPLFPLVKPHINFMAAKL
CSN inh – blocks human CSN-mediated cullin deneddylation; Q92905; Purified CSN, SCF-Nedd8-OG deneddylation, fluorescence polarization; inhibition, % at 12.5 µM; hit rate 0.38% among 360,000; AID 651999;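 active means pattern-corrected inhibition above about 35%, with an unprinted fluorescence ratio check between 0.5 and 1.5, limit read from the data, passing the limit was not always enough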;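 further: 0% = enzyme with substrate and 100% = substrate without enzyme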
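Assay system: HEK293T-derived human Csn5 enzyme; quantity: 0.24 nM enzyme; medium: Tris/NaCl/DTT buffer, pH 7.5; also added: substrate SCFSkp2-Nedd8OG, 10 nM; doses: 12.5 µM compound; schedule: 90 min reaction at room temperature; signal: FP; read-out: % inhibition of substrate cleavage by Csn5; benchmarks: substrate-only high control, full reaction low control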
Rpn11 block – inhibitors of human proteasome Rpn11; O00487; human 26S proteasome, Ub4-pepOG fluorescence polarization; 20S core pre-blocked with epoxomicin; inhibition, % at 20 µM; hit rate 0.59% among 360,000; AID 588493;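 active means inhibition at 20 µM, scaled to each plate's controls, above about 33%, limit read from the data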
IDE cell inh – inhibits human insulin-degrading enzyme in HEK cells; P14735; FAbetaB cleavage, fluorescence polarization; inhibition, % at 5.59 µM; hit rate 0.41% among 320,000; AID 434962;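 active means percent inhibition above the average of all tested compounds plus 3 SD, set per screening campaign, cut at about 16% in these data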;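 further: IDE supplied by intact live HEK cells; FP after avidin binding of uncleaved biotin substrate so inhibition keeps polarization high; 0% = DMSO wells and 100% = 60 µM reference IDE inhibitor Ii1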
caTPT1 confirm – TPT1 (C. albicans) inhibition, confirmation; shares compounds with TPT1 inhibitor; recombinant caTPT1, fluorescence polarization, RNase T1 coupled; inhibition, % at 5 µM; hit rate 74% among 2,400;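 active means inhibition above the primary screen limit, the mean inhibition of all tested compounds plus 3 SD, cut at about 25% in these data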
RNase T1 counter – blocks Aspergillus oryzae RNase T1, a TPT1 counter-screen | shares compounds with TPT1 inhibitor | hit rate 83% among 2,400 | AID 2153 | RNase T1 cleavage, fluorescence polarization, 1536-well | inhibition, % at 5 µM;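 active means inhibition above the solvent-only control well mean plus 3 SD, limit set per screening run, cut at about 23% in these data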;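 further: plate controls were DMSO wells with enzyme for no effect and wells without RNase T1 for full effect; inhibitors block cleavage so intact labeled substrate keeps polarization high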
* = called active by the depositor.

What do the screens show for `CCOC(=O)/C=c1\s/c(=C\c2ccccc2C)c(=O)n1CC(=O)NCc1ccc2c(c1)OCO2`?
HNF4A DNA FP: 11.3; TPT1 inhibitor: 41.4*; IDE act: 0.7; CSN inh: 9.7; Rpn11 block: 36.5; IDE cell inh: 0.1; caTPT1 confirm: 30.1*; RNase T1 counter: 42.6*

How did Cc1ccc(C(=O)CSc2nn3c(=O)c(C(C)(C)C)nnc3s2)cc1 do in these assays?
HNF4A DNA FP: -3.9; TPT1 inhibitor: 31.8*; IDE act: -2.7; CSN inh: 5.3; Rpn11 block: 6.3; IDE cell inh: 1.4; caTPT1 confirm: 3.3; RNase T1 counter: 6.1

How did O=C(CCN1C(=O)/C(=C/c2cccs2)SC1=S)N1CCCCC1 do in these assays?
HNF4A DNA FP: 9.9; TPT1 inhibitor: 33.4*; IDE act: 0.7; CSN inh: 8.5; Rpn11 block: 29.5; IDE cell inh: -6.4; caTPT1 confirm: 34.3*; RNase T1 counter: 46.4*

What do the screens show for `CCc1nnc(NC(=O)c2ccc3ccccc3n2)s1`?
HNF4A DNA FP: 1.4; TPT1 inhibitor: 3.6; IDE act: -4.3; CSN inh: 4.0; Rpn11 block: 12.5; IDE cell inh: -2.2

Results for CC(=O)Nc1ccc(N=Cc2c(O)c(C(=O)Nc3ccccc3)cc3ccccc23)cc1 ?
TPT1 inhibitor: 120.8*; IDE cell inh: -3.3; caTPT1 confirm: 109.4*; RNase T1 counter: 107.4*

What do the screens show for `CCN(CC)c1ccc2cc(S(=O)(=O)c3ccc(C)cc3)c(=O)oc2c1`?
HNF4A DNA FP: 49.5*; TPT1 inhibitor: 69.6*; IDE act: -13.4; CSN inh: -2.2; Rpn11 block: -153.8; IDE cell inh: -0.2; caTPT1 confirm: 71.5*; RNase T1 counter: 81.0*

What do the screens show for `C[C@@H]1CN([C@H](C)CO)C(=O)c2c(c3ccccc3n2C)-c2ccccc2CO[C@H]1CN(C)S(=O)(=O)c1cn(C)cn1`?
HNF4A DNA FP: 2.7; CSN inh: 5.0; Rpn11 block: 0.6

How did COc1ccc(-c2csc3nc(C(C)(C)C)oc(=O)c23)cc1OC do in these assays?
HNF4A DNA FP: -0.1; TPT1 inhibitor: -5.2; IDE act: -4.8; CSN inh: 1.1; Rpn11 block: -2.6; IDE cell inh: -4.7

Results for C(#Cc1ccccc1)C[N+]1(CC#Cc2ccccc2)CCCC1 ?
HNF4A DNA FP: 0.2; TPT1 inhibitor: -4.3; IDE act: 4.3; CSN inh: 2.6; Rpn11 block: -11.3; IDE cell inh: -1.5

How did C=CCn1c(O)c(N=NC(=O)OCC)c2ccccc21 do in these assays?
HNF4A DNA FP: 2.6; TPT1 inhibitor: -2.1; IDE act: -1.4; CSN inh: -3.2; Rpn11 block: -2.9; IDE cell inh: 0.2

What do the screens show for `COc1ccc(N=Cc2cc3c(cc2O)OC(N)=C(C#N)C3c2ccccc2)cc1` (stereo not given)?
HNF4A DNA FP: 65.9*; TPT1 inhibitor: 55.0*; IDE act: -5.7; CSN inh: 1.4; IDE cell inh: 12.3; caTPT1 confirm: 77.5*; RNase T1 counter: 87.5*

What do the screens show for `COC(=O)/C=C1\OC(C2CC2)c2ccccc21` (stereo not given)?
HNF4A DNA FP: 4.4; CSN inh: 1.0

Results for C/C(=N\NC(=O)c1ccncc1)c1ccc(N2CCOCC2)cc1 ?
HNF4A DNA FP: 1.1; IDE act: 4.4; CSN inh: 3.9; Rpn11 block: -5.9; IDE cell inh: -2.7

What do the screens show for `Cc1ccc(C=NNc2ccc([N+](=O)[O-])cn2)cc1`?
HNF4A DNA FP: -2.6; IDE act: 5.0; CSN inh: -2.0; Rpn11 block: 3.6

Results for Cc1cc(/C=N/Nc2ccc([N+](=O)[O-])cn2)c(C)n1-c1ccccc1 ?
HNF4A DNA FP: 7.3; TPT1 inhibitor: 30.8*; IDE act: 4.2; CSN inh: 0.9; Rpn11 block: 30.1; IDE cell inh: 2.5; caTPT1 confirm: 35.4*; RNase T1 counter: 47.4*

Results for COc1ccc(/C(O)=C/c2nc3ccccc3n(-c3ccccc3)c2=O)cc1 ?
HNF4A DNA FP: 50.0*; TPT1 inhibitor: 67.0*; IDE act: 0.3; CSN inh: 1.3; Rpn11 block: 31.4; IDE cell inh: -7.5; caTPT1 confirm: 65.6*; RNase T1 counter: 94.8*

Results for Cc1c(NC(=O)Cc2noc3ccccc23)cccc1[N+](=O)[O-] ?
HNF4A DNA FP: 2.5; TPT1 inhibitor: 74.4*; IDE act: 6.0; CSN inh: -1.4; Rpn11 block: 1.7; IDE cell inh: 1.2; caTPT1 confirm: 10.5; RNase T1 counter: 10.8

What do the screens show for `Cc1ccc(S(=O)(=O)Nn2cnnc2)cc1`?
HNF4A DNA FP: -1.9; TPT1 inhibitor: -3.2; IDE act: 1.3; CSN inh: 1.4; Rpn11 block: 1.0; IDE cell inh: 4.4

How did CCOC(=O)/C=c1\s/c(=C\c2c(OCC)ccc3ccccc23)c(=O)n1CC(=O)NCC1CCCO1 (stereo not given) do in these assays?
HNF4A DNA FP: 15.2; TPT1 inhibitor: 24.7*; IDE act: 4.3; CSN inh: 8.6; IDE cell inh: 1.3; caTPT1 confirm: 18.7; RNase T1 counter: 32.2*

How did CCCc1cc(C(=O)Cc2ccc(C(=O)OCC)o2)c(O)cc1O do in these assays?
HNF4A DNA FP: 16.6; TPT1 inhibitor: 24.2*; IDE act: -6.0; CSN inh: 8.0; Rpn11 block: 27.1; IDE cell inh: -0.1; caTPT1 confirm: 20.5; RNase T1 counter: 29.6*

Results for COCCn1c(C)cc(C(=O)COC(=O)c2ccc(NC(=O)CC#N)cc2)c1C ?
HNF4A DNA FP: 12.2; TPT1 inhibitor: 51.6*; IDE act: 5.1; CSN inh: 32.7; Rpn11 block: 24.1; IDE cell inh: 2.3; caTPT1 confirm: 30.1*; RNase T1 counter: 41.5*

How did CCC(=O)N/N=C/c1ccc(-c2ccc([N+](=O)[O-])cc2)o1 do in these assays?
HNF4A DNA FP: -10.0; TPT1 inhibitor: 9.0; IDE act: 6.2; CSN inh: 2.1; Rpn11 block: 0.9; IDE cell inh: 2.2

Results for C#CCOCCOCCOCCNc1nc(N2CCN(C(=O)[C@H]([C@@H](C)CC)n3cc([C@@H](N)Cc4ccc(O)cc4)nn3)CC2)nc(N2CCN(C(=O)[C@H](Cc3ccc(O)cc3)n3cc([C@@H](N)C(C)CC)nn3)CC2)n1 (stereo not given in full) ?
HNF4A DNA FP: 4.2; TPT1 inhibitor: -2.5; IDE act: -2.4; CSN inh: 0.0; Rpn11 block: 5.8; IDE cell inh: -0.4

Results for COc1ccc(-c2cc(C(F)(F)F)c3c(n2)sc2c(O)cc(=O)[nH]c23)c(OC)c1 ?
HNF4A DNA FP: 90.4; TPT1 inhibitor: 68.9*; IDE act: -13.0; CSN inh: 123.2; IDE cell inh: 13.3; caTPT1 confirm: 82.1*; RNase T1 counter: 84.7*
